Test system: U2OS
Experiment: Multiplex assay against U2OS
Assay type: toxicity, cell-based
Details: human
How it was run: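 Per cents of healthy-nucleus cells form the tubulin, mitochondrial-mass and membrane-permeability phenotype values. Live cells were stained at seeding with Hoechst33342, BioTracker Green Microtubule Cytoskeleton Dye, MitoTracker Red and Annexin V Alexa Fluor 680. After compound addition they were imaged on a CQ1 microscope at 37°C and 5% CO2, and CellPathfinder machine-learning gating split them into Hoechst high-intensity objects or normal cells, normal cells into healthy, pyknosed or fragmented nuclei, and pyknosed cells into mitotic or apoptotic.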

[1] = 12 h, 1 µM, compound concentration 1 uM, replicate 1
[2] = 12 h, 1 µM, compound concentration 1 uM, replicate 2
[3] = 12 h, 10 µM, compound concentration 10 uM, replicate 1
[4] = 12 h, 10 µM, compound concentration 10 uM, replicate 2
[5] = 24 h, 1 µM, compound concentration 1 uM, replicate 1
[6] = 24 h, 1 µM, compound concentration 1 uM, replicate 2
[7] = 24 h, 10 µM, compound concentration 10 uM, replicate 1
[8] = 24 h, 10 µM, compound concentration 10 uM, replicate 2
[9] = 48 h, 1 µM, compound concentration 1 uM, replicate 1
[10] = 48 h, 1 µM, compound concentration 1 uM, replicate 2
[11] = 48 h, 10 µM, compound concentration 10 uM, replicate 1
[12] = 48 h, 10 µM, compound concentration 10 uM, replicate 2

## COc1c(Nc2ccc(S(C)(=O)=O)nc2C)ncnc1OC1CCN(C(=O)OC(C)C)CC1 [ADP-597]
[1]
  Population Apoptotic (%): 82%
  Population Fragmented Nuclei (%): 23%
  Population Healthy Nuclei (%): 68%
  Population Hoechst High Intensity Objects (%): 2%
  Population Membrane Permeable-Phenotype (%): 7%
  Population Mitochondria Different-Phenotype (%): 1%
  Population Mitotic Cells (%): 17%
  Population Normal (%): 97%
  Population Pyknosed Nuclei (%): 8%
  Population Tubulin-Different-Phenotype (%): 5%
  Total Cell Count: 208
[2]
  Population Apoptotic (%): 75%
  Population Fragmented Nuclei (%): 13%
  Population Healthy Nuclei (%): 78%
  Population Hoechst High Intensity Objects (%): 3%
  Population Membrane Permeable-Phenotype (%): 11%
  Population Mitotic Cells (%): 25%
  Population Normal (%): 96%
  Population Tubulin-Different-Phenotype (%): 2%
  Total Cell Count: 95
[3]
  Population Apoptotic (%): 93%
  Population Fragmented Nuclei (%): 27%
  Population Healthy Nuclei (%): 60%
  Population Hoechst High Intensity Objects (%): 8%
  Population Membrane Permeable-Phenotype (%): 7%
  Population Mitochondria Different-Phenotype (%): 2%
  Population Mitotic Cells (%): 6%
  Population Normal (%): 91%
  Population Pyknosed Nuclei (%): 11%
  Population Tubulin-Different-Phenotype (%): 4%
  Total Cell Count: 266
[4]
  Population Apoptotic (%): 85%
  Population Fragmented Nuclei (%): 10%
  Population Healthy Nuclei (%): 77%
  Population Hoechst High Intensity Objects (%): 4%
  Population Mitochondria Different-Phenotype (%): 3%
  Population Mitotic Cells (%): 14%
  Population Normal (%): 95%
  Population Tubulin-Different-Phenotype (%): 1%
  Total Cell Count: 128
[5]
  Population Apoptotic (%): 88%
  Population Fragmented Nuclei (%): 24%
  Population Healthy Nuclei (%): 67%
  Population Hoechst High Intensity Objects (%): 3%
  Population Membrane Permeable-Phenotype (%): 7%
  Population Mitochondria Different-Phenotype (%): 3%
  Population Mitotic Cells (%): 11%
  Population Normal (%): 96%
  Population Pyknosed Nuclei (%): 7%
  Population Tubulin-Different-Phenotype (%): 3%
  Total Cell Count: 239
[6]
  Population Apoptotic (%): 80%
  Population Fragmented Nuclei (%): 12%
  Population Healthy Nuclei (%): 79%
  Population Membrane Permeable-Phenotype (%): 8%
  Population Mitotic Cells (%): 20%
  Population Pyknosed Nuclei (%): 8%
  Population Tubulin-Different-Phenotype (%): 5%
  Total Cell Count: 129
[7]
  Population Apoptotic (%): 88%
  Population Fragmented Nuclei (%): 30%
  Population Healthy Nuclei (%): 61%
  Population Hoechst High Intensity Objects (%): 6%
  Population Membrane Permeable-Phenotype (%): 8%
  Population Mitochondria Different-Phenotype (%): 2%
  Population Mitotic Cells (%): 12%
  Population Normal (%): 93%
  Population Pyknosed Nuclei (%): 8%
  Population Tubulin-Different-Phenotype (%): 4%
  Total Cell Count: 305
[8]
  Population Apoptotic (%): 83%
  Population Fragmented Nuclei (%): 11%
  Population Healthy Nuclei (%): 80%
  Population Hoechst High Intensity Objects (%): 5%
  Population Membrane Permeable-Phenotype (%): 6%
  Population Mitochondria Different-Phenotype (%): 4%
  Population Mitotic Cells (%): 16%
  Population Normal (%): 94%
  Population Tubulin-Different-Phenotype (%): 1%
  Total Cell Count: 155
[9]
  Population Apoptotic (%): 80%
  Population Fragmented Nuclei (%): 19%
  Population Healthy Nuclei (%): 72%
  Population Hoechst High Intensity Objects (%): 2%
  Population Membrane Permeable-Phenotype (%): 6%
  Population Mitochondria Different-Phenotype (%): 5%
  Population Mitotic Cells (%): 19%
  Population Normal (%): 97%
  Population Pyknosed Nuclei (%): 7%
  Population Tubulin-Different-Phenotype (%): 2%
  Total Cell Count: 339
[10]
  Population Apoptotic (%): 81%
  Population Fragmented Nuclei (%): 20%
  Population Healthy Nuclei (%): 67%
  Population Membrane Permeable-Phenotype (%): 5%
  Population Mitochondria Different-Phenotype (%): 4%
  Population Mitotic Cells (%): 18%
  Population Pyknosed Nuclei (%): 12%
  Total Cell Count: 185
[11]
  Population Apoptotic (%): 79%
  Population Fragmented Nuclei (%): 24%
  Population Healthy Nuclei (%): 62%
  Population Hoechst High Intensity Objects (%): 6%
  Population Membrane Permeable-Phenotype (%): 6%
  Population Mitochondria Different-Phenotype (%): 4%
  Population Mitotic Cells (%): 20%
  Population Normal (%): 93%
  Population Pyknosed Nuclei (%): 13%
  Population Tubulin-Different-Phenotype (%): 2%
  Total Cell Count: 356
[12]
  Population Apoptotic (%): 92%
  Population Fragmented Nuclei (%): 10%
  Population Healthy Nuclei (%): 77%
  Population Hoechst High Intensity Objects (%): 3%
  Population Membrane Permeable-Phenotype (%): 4%
  Population Mitochondria Different-Phenotype (%): 0%
  Population Mitotic Cells (%): 8%
  Population Normal (%): 96%
  Population Pyknosed Nuclei (%): 11%
  Total Cell Count: 223

## COc1cc(Nc2ncc3c(n2)-c2ccc(Cl)cc2C(c2c(F)cccc2OC)=NC3)ccc1C(=O)O [ALISERTIB]
[1]
  Population Apoptotic (%): 63%
  Population Fragmented Nuclei (%): 23%
  Population Healthy Nuclei (%): 65%
  Population Hoechst High Intensity Objects (%): 1%
  Population Membrane Permeable-Phenotype (%): 4%
  Population Mitochondria Different-Phenotype (%): 3%
  Population Mitotic Cells (%): 36%
  Population Normal (%): 98%
  Population Pyknosed Nuclei (%): 10%
  Population Tubulin-Different-Phenotype (%): 3%
[2]
  Population Apoptotic (%): 71%
  Population Fragmented Nuclei (%): 35%
  Population Healthy Nuclei (%): 55%
  Population Hoechst High Intensity Objects (%): 4%
  Population Membrane Permeable-Phenotype (%): 8%
  Population Mitochondria Different-Phenotype (%): 4%
  Population Mitotic Cells (%): 28%
  Population Normal (%): 95%
  Population Pyknosed Nuclei (%): 8%
  Population Tubulin-Different-Phenotype (%): 11%
[3]
  Population Apoptotic (%): 79%
  Population Fragmented Nuclei (%): 31%
  Population Healthy Nuclei (%): 57%
  Population Hoechst High Intensity Objects (%): 3%
  Population Membrane Permeable-Phenotype (%): 11%
  Population Mitochondria Different-Phenotype (%): 5%
  Population Mitotic Cells (%): 20%
  Population Normal (%): 96%
  Population Pyknosed Nuclei (%): 11%
  Population Tubulin-Different-Phenotype (%): 4%
[4]
  Population Apoptotic (%): 71%
  Population Fragmented Nuclei (%): 12%
  Population Healthy Nuclei (%): 82%
  Population Hoechst High Intensity Objects (%): 2%
  Population Membrane Permeable-Phenotype (%): 5%
  Population Mitochondria Different-Phenotype (%): 1%
  Population Mitotic Cells (%): 28%
  Population Normal (%): 97%
  Population Pyknosed Nuclei (%): 5%
  Population Tubulin-Different-Phenotype (%): 0%
[5]
  Population Apoptotic (%): 78%
  Population Fragmented Nuclei (%): 26%
  Population Healthy Nuclei (%): 64%
  Population Hoechst High Intensity Objects (%): 1%
  Population Membrane Permeable-Phenotype (%): 9%
  Population Mitochondria Different-Phenotype (%): 4%
  Population Mitotic Cells (%): 21%
  Population Normal (%): 98%
  Population Pyknosed Nuclei (%): 8%
  Population Tubulin-Different-Phenotype (%): 5%
[6]
  Population Apoptotic (%): 75%
  Population Fragmented Nuclei (%): 20%
  Population Healthy Nuclei (%): 63%
  Population Hoechst High Intensity Objects (%): 2%
  Population Membrane Permeable-Phenotype (%): 6%
  Population Mitochondria Different-Phenotype (%): 2%
  Population Mitotic Cells (%): 25%
  Population Normal (%): 97%
  Population Pyknosed Nuclei (%): 15%
  Population Tubulin-Different-Phenotype (%): 2%
[7]
  Population Apoptotic (%): 84%
  Population Fragmented Nuclei (%): 30%
  Population Healthy Nuclei (%): 55%
  Population Hoechst High Intensity Objects (%): 4%
  Population Membrane Permeable-Phenotype (%): 13%
  Population Mitochondria Different-Phenotype (%): 5%
  Population Mitotic Cells (%): 15%
  Population Normal (%): 95%
  Population Pyknosed Nuclei (%): 13%
  Population Tubulin-Different-Phenotype (%): 4%
[8]
  Population Apoptotic (%): 90%
  Population Fragmented Nuclei (%): 12%
  Population Healthy Nuclei (%): 77%
  Population Membrane Permeable-Phenotype (%): 9%
  Population Mitochondria Different-Phenotype (%): 4%
  Population Mitotic Cells (%): 9%
  Population Pyknosed Nuclei (%): 9%
  Population Tubulin-Different-Phenotype (%): 5%
[9]
  Population Apoptotic (%): 85%
  Population Fragmented Nuclei (%): 28%
  Population Healthy Nuclei (%): 59%
  Population Hoechst High Intensity Objects (%): 3%
  Population Membrane Permeable-Phenotype (%): 6%
  Population Mitochondria Different-Phenotype (%): 5%
  Population Mitotic Cells (%): 14%
  Population Normal (%): 96%
  Population Pyknosed Nuclei (%): 12%
  Population Tubulin-Different-Phenotype (%): 3%
[10]
  Population Apoptotic (%): 78%
  Population Fragmented Nuclei (%): 29%
  Population Healthy Nuclei (%): 53%
  Population Membrane Permeable-Phenotype (%): 11%
  Population Mitochondria Different-Phenotype (%): 6%
  Population Mitotic Cells (%): 21%
  Population Pyknosed Nuclei (%): 17%
  Population Tubulin-Different-Phenotype (%): 4%
[11]
  Population Apoptotic (%): 88%
  Population Fragmented Nuclei (%): 34%
  Population Healthy Nuclei (%): 44%
  Population Hoechst High Intensity Objects (%): 9%
  Population Membrane Permeable-Phenotype (%): 16%
  Population Mitochondria Different-Phenotype (%): 9%
  Population Mitotic Cells (%): 11%
  Population Normal (%): 90%
  Population Pyknosed Nuclei (%): 21%
  Population Tubulin-Different-Phenotype (%): 9%
[12]
  Population Fragmented Nuclei (%): 16%
  Population Healthy Nuclei (%): 70%
  Population Hoechst High Intensity Objects (%): 5%
  Population Membrane Permeable-Phenotype (%): 7%
  Population Mitochondria Different-Phenotype (%): 3%
  Population Normal (%): 94%
  Population Pyknosed Nuclei (%): 13%
  Population Tubulin-Different-Phenotype (%): 2%
